Data from publication PMC4220649 (Blood Cancer Journal, 2014).
Where two headings read alike, the source gives them in different places.

Tested on: patients with relapsed/refractory lymphoma
Assay type: in vivo, human
Settings: for Drug-related grade ⩾3 AE: Renal failure: includes renal failure acute; for Drug-related AE: PN NEC: peripheral neuropathy, high-level term
In short: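 Open-label phase 1 in patients with relapsed/refractory lymphoma after ⩾2 prior therapies. Dosing started at one patient per level with doubling from 0.125 to 1.0 mg/m2, then followed a 3+3 schema up to 3.11 mg/m2. DLTs were assessed in cycle 1, and AEs were graded by NCI-CTCAE v3.0.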

## CC(C)C[C@H](NC(=O)CNC(=O)c1cc(Cl)ccc1Cl)B(O)O [ixazomib]
Dose 1.76 mg/m^2 (n=7)
  Drug-related AE: Paresthesia: 0 n
  Drug-related AE: Peripheral edema: 1 n
  Drug-related AE: Pyrexia: 3 n
  Drug-related AE: Thrombocytopenia: 2 n
  Drug-related AE: Vomiting: 4 n
  Drug-related grade ⩾3 AE: Any grade ⩾3 AE: 3 n
  Drug-related grade ⩾3 AE: Dehydration: 0 n
  Drug-related grade ⩾3 AE: Diarrhea: 0 n
  Drug-related grade ⩾3 AE: Lymphopenia: 0 n
  Drug-related grade ⩾3 AE: Neutropenia: 1 n
  Drug-related grade ⩾3 AE: Thrombocytopenia: 1 n
  Drug-related grade ⩾3 AE: Renal failure: 0 n
  Drug-related AE: PN NEC: 2 n
Dose 2.34 mg/m^2 (n=10)
  Drug-related AE: Abdominal pain: 2 n
  Drug-related AE: Any AE: 10 n
  Drug-related AE: Arthralgia: 1 n
  Drug-related AE: Chills: 1 n
  Drug-related AE: Constipation: 0 n
  Drug-related AE: Cough: 1 n
  Drug-related AE: Decreased appetite: 0 n
  Drug-related AE: Decreased platelet count: 0 n
  Drug-related AE: Diarrhea: 2 n
  Drug-related AE: Dysgeusia: 1 n
  Drug-related AE: Fatigue: 2 n
  Drug-related AE: Headache: 1 n
  Drug-related AE: Hypokalemia: 0 n
  Drug-related AE: Lymphopenia: 2 n
  Drug-related AE: Nausea: 1 n
  Drug-related AE: Neutropenia: 3 n
  Drug-related AE: Oral herpes: 1 n
  Drug-related AE: Pain in extremity: 2 n
  Drug-related AE: Paresthesia: 1 n
  Drug-related AE: Peripheral edema: 2 n
  Drug-related AE: Pyrexia: 2 n
  Drug-related AE: Thrombocytopenia: 2 n
  Drug-related AE: Vomiting: 1 n
  Drug-related grade ⩾3 AE: Any grade ⩾3 AE: 4 n
  Drug-related grade ⩾3 AE: Dehydration: 0 n
  Drug-related grade ⩾3 AE: Diarrhea: 0 n
  Drug-related grade ⩾3 AE: Lymphopenia: 1 n
  Drug-related grade ⩾3 AE: Neutropenia: 3 n
  Drug-related grade ⩾3 AE: Thrombocytopenia: 1 n
  Drug-related grade ⩾3 AE: Renal failure: 0 n
  Drug-related AE: PN NEC: 0 n
Dose 3.11 mg/m^2 (n=5)
  Drug-related AE: Abdominal pain: 2 n
  Drug-related AE: Any AE: 5 n
  Drug-related AE: Arthralgia: 2 n
  Drug-related AE: Chills: 1 n
  Drug-related AE: Constipation: 3 n
  Drug-related AE: Cough: 1 n
  Drug-related AE: Decreased appetite: 3 n
  Drug-related AE: Decreased platelet count: 2 n
  Drug-related AE: Diarrhea: 4 n
  Drug-related AE: Dysgeusia: 0 n
  Drug-related AE: Fatigue: 2 n
  Drug-related AE: Headache: 1 n
  Drug-related AE: Hypokalemia: 2 n
  Drug-related AE: Lymphopenia: 1 n
  Drug-related AE: Nausea: 2 n
  Drug-related AE: Neutropenia: 1 n
  Drug-related AE: Oral herpes: 1 n
  Drug-related AE: Pain in extremity: 1 n
  Drug-related AE: Paresthesia: 0 n
  Drug-related AE: Peripheral edema: 1 n
  Drug-related AE: Pyrexia: 0 n
  Drug-related AE: Thrombocytopenia: 1 n
  Drug-related AE: Vomiting: 3 n
  Drug-related grade ⩾3 AE: Any grade ⩾3 AE: 3 n
  Drug-related grade ⩾3 AE: Dehydration: 2 n
  Drug-related grade ⩾3 AE: Diarrhea: 3 n
  Drug-related grade ⩾3 AE: Lymphopenia: 1 n
  Drug-related grade ⩾3 AE: Neutropenia: 1 n
  Drug-related grade ⩾3 AE: Thrombocytopenia: 1 n
  Drug-related grade ⩾3 AE: Renal failure: 2 n
  Drug-related AE: PN NEC: 1 n
Dose 0.125–1.0 mg/m^2 (n=4)
  Drug-related AE: Abdominal pain: 0 n
  Drug-related AE: Any AE: 4 n
  Drug-related AE: Arthralgia: 0 n
  Drug-related AE: Chills: 0 n
  Drug-related AE: Constipation: 0 n
  Drug-related AE: Cough: 0 n
  Drug-related AE: Decreased appetite: 1 n
  Drug-related AE: Decreased platelet count: 0 n
  Drug-related AE: Diarrhea: 1 n
  Drug-related AE: Dysgeusia: 0 n
  Drug-related AE: Fatigue: 3 n
  Drug-related AE: Headache: 2 n
  Drug-related AE: Hypokalemia: 1 n
  Drug-related AE: Lymphopenia: 0 n
  Drug-related AE: Nausea: 1 n
  Drug-related AE: Neutropenia: 0 n
  Drug-related AE: Oral herpes: 0 n
  Drug-related AE: Pain in extremity: 0 n
  Drug-related AE: Paresthesia: 1 n
  Drug-related AE: Peripheral edema: 0 n
  Drug-related AE: Pyrexia: 0 n
  Drug-related AE: Thrombocytopenia: 1 n
  Drug-related AE: Vomiting: 0 n
  Drug-related grade ⩾3 AE: Any grade ⩾3 AE: 1 n
  Drug-related grade ⩾3 AE: Dehydration: 0 n
  Drug-related grade ⩾3 AE: Diarrhea: 0 n
  Drug-related grade ⩾3 AE: Lymphopenia: 0 n
  Drug-related grade ⩾3 AE: Neutropenia: 0 n
  Drug-related grade ⩾3 AE: Thrombocytopenia: 0 n
  Drug-related grade ⩾3 AE: Renal failure: 0 n
  Drug-related AE: PN NEC: 1 n
Grade 1 or 2, all doses, n=30
  Drug-related peripheral neuropathy (PN), patients: 13%
All doses, Total (n=30)
  Drug-related grade ⩾3 AE: Renal failure: 2 (7) n (%)
  Drug-related AE: PN NEC: 4 (13) n (%)
Dose 1.4 mg/m^2 (n=4)
  Drug-related grade ⩾3 AE: Renal failure: 0 n
  Drug-related AE: PN NEC: 0 n
